Two molecules from ChEMBL document CHEMBL1132381, “Pyrrolidine-3-carboxylic acids as endothelin antagonists. 4. Side chain conformational restriction leads to ET(B) selectivity” (J Med Chem, 1999) can be followed below.

Usually half-life stands for the time needed for the level to fall by half in the phase considered. High values mean slow loss, low ones fast loss. By AUC is commonly meant the area under the concentration-time curve, a measure of exposure. As usually defined, the IC50 is the concentration needed to halve the response being measured. A lower IC50 goes with higher potency. The bioavailability is the share of a dose that reaches the circulation, judged against a reference dose that is usually intravenous. Higher therefore signals good availability.

The nature of data set [1]: Compound was evaluated for the biological half-life when administered through intravenous route. Type of data set: ADME, organism-based. To be noted: in vivo.
Data set [2] is described as follows: Compound was evaluated for area under curve when administered through oral route in rat. The settings on record: in vivo.
The next data set addresses T1, Endothelin-1 receptor (Homo sapiens, UniProt P25101).
T1 sequence (P25101 whole entry): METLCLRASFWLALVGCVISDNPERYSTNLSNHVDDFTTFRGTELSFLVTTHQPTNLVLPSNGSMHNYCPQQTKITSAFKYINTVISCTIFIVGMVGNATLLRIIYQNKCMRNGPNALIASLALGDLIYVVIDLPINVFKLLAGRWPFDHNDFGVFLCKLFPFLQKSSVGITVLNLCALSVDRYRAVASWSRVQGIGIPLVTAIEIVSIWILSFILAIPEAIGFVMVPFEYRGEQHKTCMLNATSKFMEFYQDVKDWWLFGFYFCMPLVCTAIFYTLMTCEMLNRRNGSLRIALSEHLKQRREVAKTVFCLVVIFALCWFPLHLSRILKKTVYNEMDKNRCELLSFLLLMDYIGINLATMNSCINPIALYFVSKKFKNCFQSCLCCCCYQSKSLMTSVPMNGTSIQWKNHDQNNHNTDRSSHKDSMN
Kind of data set: Binding affinity towards human Endothelin A receptor (hET -A).

Data set [3] concerns the target T2, Endothelin receptor type B (Homo sapiens, UniProt P24530).
T2 sequence (P24530 whole entry): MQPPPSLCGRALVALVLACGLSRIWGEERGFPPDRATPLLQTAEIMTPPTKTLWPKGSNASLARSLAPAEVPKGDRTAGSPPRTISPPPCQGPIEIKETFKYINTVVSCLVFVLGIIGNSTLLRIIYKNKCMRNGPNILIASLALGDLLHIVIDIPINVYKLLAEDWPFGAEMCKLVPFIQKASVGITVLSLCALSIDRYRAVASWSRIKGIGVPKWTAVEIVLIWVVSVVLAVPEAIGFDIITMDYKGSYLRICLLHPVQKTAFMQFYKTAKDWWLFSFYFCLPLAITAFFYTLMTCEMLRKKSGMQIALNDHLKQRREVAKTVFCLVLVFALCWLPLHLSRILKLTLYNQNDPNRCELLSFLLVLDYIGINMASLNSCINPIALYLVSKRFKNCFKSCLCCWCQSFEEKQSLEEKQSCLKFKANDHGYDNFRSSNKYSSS
Kind of data set: Binding affinity towards human Endothelin B receptor (hET -B).

Data set [4] can be described thus: Oral bioavailability in rat. The settings on record: in vivo.
For data set [5], the species on record is Rattus norvegicus. Kind of data set: Clearance role of ET-B evaluated in terms of increase in circulating levels of ET-1 in rats. Type of data set: functional.
A further data set concerns CHO. Kind of data set: Antagonistic activity was measured by ET receptor mediated hydrolysis of inositol phosphates. Type of data set: functional, cell-based. The settings on record: Cricetulus griseus. The method in brief: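 Inositol phosphate hydrolysis in human ETB-transfected CHO cells. Confluent cells labeled with 5 μCi/well [3H]myoinositol, then held 60 min at 37 °C in HEPES saline buffer with protease inhibitors and 10 mM LiCl. Compounds added, then 1 nM ET-1 challenge for 30 min at 37 °C. Total inositol phosphates measured; agonist activity assessed in the same run.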

Data set [6] can be described thus: Compound was evaluated for area under curve when administered through oral route to rat. The settings on record: in vivo.
Data set [7] can be described thus: Oral bioavailability in rat. The settings on record: in vivo. The source holds these as a separate data set.
Data set [8] is filed under the species Rattus norvegicus. Kind of data set: Clearance role of ET-B evaluated in terms of increase in mean arterial pressure (MAP) in rats. Type of data set: functional, Artery.

On to `CCc1cccc(CC)c1NC(=O)CN1C[C@H](c2ccc3c(c2)OCO3)[C@@H](C(=O)O)[C@@H]1c1ccc(OC)cc1` (stereo in doubt; 36), for which, in data set [1], the half-life is 6.4 h. In [2], this molecule returned an AUC of 3900 ng·h/mL. The figures for the half-maximal inhibitory concentration (IC50) (at Endothelin-1 receptor; in data set [3]) were 89 nM and 0.27 nM, respectively. Moreover, in data set [4], the bioavailability came out at 49%.

As to `CCCOc1ccc([C@H]2[C@H](C(=O)O)[C@@H](c3ccc4c(c3)OCO4)CN2CC(=O)Nc2c(CC)cccc2CC)cc1` (stereo in doubt; 38) [A-192621], the ET-1 level in the data set listed under Rattus norvegicus [5] is 19 pg/mL. Besides, in [1], the half-life was 5 h. In addition, the IC50 amounted to 0.65 nM in the data set on CHO, 8200 nM on Endothelin-1 receptor and 6.4 nM in [3]. Also, in data set [6], the AUC was determined as 2500 ng·h/mL. The bioavailability in data set [7] worked out at 35%. Further, the MAP in the data set filed under Rattus norvegicus [8] is listed as 150 mmHg.
